According to publication PMC10336577 (Saudi Pharmaceutical Journal : SPJ, 2023):
In brackets after ≈: the same amount, converted by molar mass. Several values for one entry are separate records, joined by “and”; a condition that tells them apart may be missing. Identical values can stand only once. Like-named read-outs stand apart in the source and are kept apart here.

Tests used:
[1] = tested on: MCF-7 cell line; assay: MTT cytotoxicity assay, MCF-7; type: cell-based; conditions: for IC50: Homo sapiens, MCF7, 24 h, read-out: IC50, MCF-7
Method in brief: (§1)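 Human lines were obtained from ATCC. MCF-7 and MDA-MB-231 were grown in DMEM with 10% FBS, and MCF-10A in DMEM-F12 with 10% FBS, all at 37 °C, 5% CO2. Cells were seeded at 1×10^4 per well, given varying concentrations of extract or test compound, and PBS-washed after 24 h. MTT was applied for 4 h at 37 °C and formazan dissolved in DMSO, with absorbance read at 570 nm. Hydrogen peroxide was the positive control. Runs were done in triplicate, with % viability and IC50 calculated.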

[2] = tested on: MDA-MB-231 cell line; assay: MTT cytotoxicity assay, MDA-MB-231; type: cell-based; conditions: for IC50: Homo sapiens, MDA-MB-231, 24 h, read-out: IC50, MDA-MB-231
Method in brief: as §1

[3] = tested on: MCF-10A non-tumorigenic breast epithelial cell line; assay: MTT cytotoxicity assay, MCF-10A; type: cell-based; conditions: 24 h; for IC50: Homo sapiens, MCF-10A, read-out: IC50, MCF-10A
Method in brief: as §1

[4] = tested on: MDA-MB-231 cell line; assay: Annexin V-FITC/PI flow cytometry, MDA-MB-231; type: cell-based; conditions: 48 h; for viable cells, MDA-MB-231: quadrant LL, highest doses of compounds; for early apoptotic cells, MDA-MB-231: quadrant LR; for necrotic cells, MDA-MB-231: quadrant UL; for late apoptotic cells, MDA-MB-231: quadrant UR
[5] = tested on: IGROV-1 human ovary cell line; conditions: ref Znati et al., 2014; cited from earlier work
[6] = tested on: OVCAR-3 human ovary cell line; conditions: ref Znati et al., 2014; cited from earlier work
[7] = tested on: HCT-116 human colon cancer cell line; conditions: ref Znati et al., 2014; cited from earlier work
[8] = tested on: HEP-G2 hepatocellular carcinoma cells; conditions: 25–400 μg/mL, 72 h, MTT assay; ref Gevrenova et al., 2016; cited from earlier work
[9] = tested on: breast cancer cell lines (MCF-7 and MDA-MB-231); assay: MTT cytotoxicity on the breast cancer cell lines; type: cell-based; conditions: MCF-7 and MDA-MB-231, MTT
[10] = tested on: MIA PaCa-2 pancreatic cancer cell line; conditions: read-out: IC50, MIA PaCa-2; ref Boukes and Venter, 2016; cited from earlier work
[11] = tested on: INS-1 pancreatic cancer cell line; conditions: read-out: IC50, INS-1; ref Boukes and Venter, 2016; cited from earlier work
[12] = tested on: A549 human non-small cell lung cancer cell line; conditions: ref Yang et al., 2017, cited from earlier work
[13] = tested on: BT-20 human breast cancer cell line; conditions: read-out: IC50, BT-20; ref Bender and Atalay, 2018; cited from earlier work
[14] = tested on: SK-BR-3 human breast cancer cell line; conditions: read-out: IC50, SK-BR-3; ref Bender and Atalay, 2018; cited from earlier work
[15] = tested on: MDA-MB-468 human breast cancer cell line; conditions: read-out: IC50, MDA-MB-468; ref Bender and Atalay, 2018; cited from earlier work
[16] = tested on: PLC/PRF/5 hepatocellular carcinoma cell line; conditions: 100 µM; ref Refolo et al., 2018; cited from earlier work
[17] = tested on: HepG2 hepatocellular carcinoma cell line; conditions: 100 µM; ref Refolo et al., 2018; cited from earlier work
[18] = tested on: MCF-7 cell line; assay: Annexin V-FITC/PI flow cytometry, MCF-7; type: cell-based; conditions: 48 h
[19] = tested on: HeLa human uterine carcinoma; conditions: ref Sun et al. 2006; cited from earlier work
[20] = tested on: Bel-7402 human hepatocellular carcinoma; conditions: ref Sun et al. 2006; cited from earlier work
[21] = tested on: A375-S2 human malignant melanoma; conditions: ref Sun et al. 2006; cited from earlier work
[22] = tested on: SGC-7901 human gastric cancer cell line; conditions: ref Sun et al. 2006; cited from earlier work
[23] = tested on: HT-1080 fibrosarcoma cell line; conditions: ref Rajendra et al., 2011, cited from earlier work
[24] = tested on: cells; assay: Cell death type; type: cell-based
Method in brief: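 MCF-7, MDA-MB-231 and MCF-10A cells were seeded at 3×10^5 cells per well in six-well plates and held 24 h at 37 °C, 5% CO2. They were exposed 48 h to the highest test-compound doses, trypsinised, PBS-washed and pelleted at 1500 rpm for 5 min. Cells were stained with Annexin V-FITC/PI in 1X binding buffer for 15 min at 37 °C in the dark, then run by flow cytometry. Viable, early/late apoptotic and necrotic cells are given as % of total, in triplicate.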

[25] = tested on: DMS-114 human lung cancer cell line; conditions: ref Manthey and Guthrie, 2002; cited from earlier work
[26] = tested on: HT-29 colon cancer cell line; conditions: ref Manthey and Guthrie, 2002; cited from earlier work
[27] = tested on: DU-145 prostate cancer cell line; conditions: ref Manthey and Guthrie, 2002; cited from earlier work
[28] = tested on: SK-MEL5 melanoma cancer cell line; conditions: ref Manthey and Guthrie, 2002; cited from earlier work
[29] = tested on: DU145 prostate cancer cell; conditions: ref Lewinska et al., 2015, cited from earlier work
[30] = tested on: A431 cells; conditions: MTT assay; ref Buddhan and Manoharan, 2017; cited from earlier work
[31] = MTT assay, 24 h, ± standard deviation

COc1cc(-c2oc3cc(O)cc(O)c3c(=O)c2O[C@@H]2O[C@H](CO[C@@H]3O[C@@H](C)[C@H](O)[C@@H](O)[C@H]3O)[C@@H](O)[C@H](O)[C@H]2O)ccc1O [Compound 2, Isorhamnetin-3-O-rutinoside]
IC50 [1]: 137 ± 8.62 µg/mL (≈ 220 µM)
IC50 [2]: 77.8 ± 39.9 µg/mL (≈ 125 µM)
IC50 [3]: 133 ± 23.5 µg/mL (≈ 214 µM)
viable cells, MDA-MB-231 [4]: 63%
concentration up to which no cytotoxic activity was shown, IGROV-1 [5]: > 100 µM
concentration up to which no cytotoxic activity was shown, OVCAR-3 [6]: > 100 µM
concentration up to which no cytotoxic activity was shown, HCT-116 [7]: > 100 µM
hepatoprotective activity, HEP-G2 [8]: no significant hepatoprotective activity

O=c1c(O[C@@H]2O[C@H](CO)[C@H](O)[C@H](O)[C@H]2O)c(-c2ccc(O)c(O)c2)oc2cc(O)cc(O)c12 [Compound 3, Quercetin-3-O-galactoside]
IC50 [1]: 147 ± 7.32 µg/mL (≈ 317 µM)
IC50 [2]: 141 ± 14 µg/mL (≈ 304 µM)
IC50 [3]: 127 ± 12.5 µg/mL (≈ 273 µM)
concentration up to which no cytotoxic activity was shown [9]: > 100 µg/mL
viable cells, MDA-MB-231 [4]: 46%
early apoptotic cells, MDA-MB-231 [4]: 22%
necrotic cells, MDA-MB-231 [4]: 6%
late apoptotic cells, MDA-MB-231 [4]: 26%
IC50 [10]: 50 µM
IC50 [11]: 50 µM
cell viability of A549 ([12]; 10–100 µM, time- and dose-dependent): inhibited cell viability
percentage of apoptotic cells, A549 ([12]; 24 h, dose-dependent): significant increase

O=C(/C=C/c1ccc(O)c(O)c1)O[C@@H]1C[C@](O)(C(=O)O)C[C@@H](O)[C@H]1O [Compound 5, Chlorogenic acid]
IC50 [1]: 371 ± 9.49 µg/mL (≈ 1050 µM)
IC50 [2]: 361 ± 4.83 µg/mL (≈ 1020 µM)
IC50 [3]: 356 ± 19.1 µg/mL (≈ 1010 µM)
concentration up to which no cytotoxic activity was shown [9]: > 360 µg/mL
viable cells, MDA-MB-231 [4]: 51%
IC50 [13]: 1100 µM
IC50 [14]: 882 µM
IC50 [15]: 940 µM
effect on Regorafenib-mediated cell growth inhibition, PLC/PRF/5 [16]: enhanced
effect on Regorafenib-mediated cell growth inhibition, HepG2 [17]: enhanced

O=C(O)/C=C/c1ccc(O)c(O)c1 [Compound 4, Caffeic acid]
IC50 [1]: 40.3 ± 2.84 µg/mL (≈ 224 µM)
IC50 [2]: 64 ± 4.11 µg/mL (≈ 355 µM)
IC50 [3]: 149 ± 14.1 µg/mL (≈ 825 µM)
early apoptotic cells, MCF-7 ([18]; quadrant LR, doses as b44): 52%
necrotic cells, MCF-7 ([18]; quadrant UL, doses as b44): 3%
late apoptotic cells, MCF-7 ([18]; quadrant UR, doses as b44): 13%
viable cells, MDA-MB-231 [4]: 30%
early apoptotic cells, MDA-MB-231 [4]: 52%
necrotic cells, MDA-MB-231 [4]: 3%
late apoptotic cells, MDA-MB-231 [4]: 13%
concentration up to which no cytotoxic activity was shown, HeLa [19]: > 100 µg/mL
concentration up to which no cytotoxic activity was shown, Bel-7402 [20]: > 100 µg/mL
concentration up to which no cytotoxic activity was shown, A375-S2 [21]: > 100 µg/mL
concentration up to which no cytotoxic activity was shown, SGC-7901 [22]: > 100 µg/mL
cell viability, HT-1080 ([23]; 50 µg/mL): 15%
inhibition of HT-1080 cell line ([23]; 30, 40, and 50 μg/mL): notably inhibited

COc1ccc(-c2cc(=O)c3c(O)cc(O[C@@H]4O[C@H](CO[C@@H]5O[C@@H](C)[C@H](O)[C@@H](O)[C@H]5O)[C@@H](O)[C@H](O)[C@H]4O)cc3o2)cc1O [Compound 1, Diosmetin-7-O-rutinoside]
IC50 [1]: 13.7 ± 11 µg/mL (≈ 22.4 µM)
IC50 [2]: 12.9 ± 12.2 µg/mL (≈ 21.2 µM)
IC50 [3]: 8.66 ± 20.5 µg/mL (≈ 14.2 µM)
viable cells, MDA-MB-231 [4]: 56%
type of cell death causing the cytotoxic effect [24]: necrosis
concentration up to which no cytotoxic activity was shown, DMS-114 [25]: > 200 µM
concentration up to which no cytotoxic activity was shown, HT-29 [26]: > 200 µM
concentration up to which no cytotoxic activity was shown, DU-145 [27]: > 200 µM
concentration up to which no cytotoxic activity was shown, SK-MEL5 [28]: > 200 µM
DU145 cell viability ([29]; 50 µM): 70%
DU145 cell viability ([29]; 250 µM): 40%
IC50, A431 [30]: 45 µg/mL (≈ 73.9 µM)

OO [Compound H2O2, hydrogen peroxide, reference compound]
IC50, MCF-7 [1, 31]: 7.45 ± 12.77 µg/mL and 10.11 ± 0.90 µg/mL and 11.97 ± 6.72 µg/mL and 9.91 ± 0.31 µg/mL
IC50, MDA-MB-231 [2, 31]: 8.48 ± 3.53 µg/mL and 11.86 ± 2.43 µg/mL and 11.45 ± 1.52 µg/mL
IC50, MCF-10A ([3]; MTT assay, ± standard deviation): 10.32 ± 3.60 µg/mL and 11.40 ± 3.60 µg/mL and 9.77 ± 8.56 µg/mL and 12.58 ± 9.77 µg/mL
percentage of cell death, MCF-7 ([18]; doses as b44): 70%
viable cells, MCF-7 ([18]; quadrant LL, H2O2 17, Compound 1 24, 2 156, 3 372, 4 30, 5 710, 6 60 µg/mL): 30%
percentage of cell death, MDA-MB-231 [4]: 79%
viable cells, MDA-MB-231 [4]: 21%
